Screening data as filed in PubChem BioAssay.
KCNQ1 act: potentiators or activators of KCNQ1 channel, primary screen, cell-based, thallium flux, high-throughput; CHO-K1 KCNQ1, thallium flux FluxOR fluorescence; stronger effect = higher value; B-score at 10 µM; 0.35% of 310,000 active;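 active means fluorescence ratio B-score, a plate-corrected score, at least three library SD, with initial intensity B-score within 5 SD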
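Test system: CHO-K1 cells stably expressing KCNQ1 / Medium: assay buffer / Also added: depolarizing K+/Tl+ stimulus, K2SO4 and Tl2SO4 each 12.5 mM in 5x stock / Incubation: 90 min dye loading and 20 min compound exposure, both at room temperature / Signal: thallium influx via FluxOR fluorescence, kinetic imaging / Evaluation: B score of baseline-normalized fluorescence ratio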
KCNQ1 block: inhibitors of human KCNQ1 channel, primary screen, cell-based, thallium flux, high-throughput | 1.3% of 310,000 active | Potassium voltage-gated channel subfamily KQT member 1 (Homo sapiens), P51787 | B-score at 10 µM | CHO-K1 KCNQ1, FluxOR thallium flux fluorescence; stronger effect = higher value | AID 2642, 2010;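 active means compounds whose thallium flux B-score, printed positive for inhibition, exceeds three library SD while starting fluorescence stays within three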;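 further: channel opened by potassium depolarization with thallium stimulus after 20 min compound exposure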
Kir21 inh: inhibitors of mouse Kir2.1 inward-rectifier potassium channel | B-score at 10 µM | 0.85% of 310,000 active | Inward rectifier potassium channel 2 (Mus musculus), P35561 | HEK293-Kir2.1, FluxOR thallium flux fluorescence; stronger effect = lower value | AID 1672, 2009;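 active means fluorescence ratio B-score at or below minus 3 SD of library scores, with starting-brightness B-score within 2 SD, cut at about -4.2 in these data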;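 further: channel flux triggered by added potassium and thallium sulfate stimulus; B-score of peak minus minimum fluorescence over baseline after thallium stimulus; more negative B-score means stronger Kir2.1 block with less thallium influx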
hERG protect: hERG rescue from dofetilide block, primary screen, cell-based, CHO-hERG, FluxOR thallium flux, dofetilide IC70 | Voltage-gated inwardly rectifying potassium channel KCNH2 (Homo sapiens), Q12809 | dofetilide IC70 present | activation (rescue from dofetilide block), less the hit threshold, % at 10 µM | 0.51% of 310,000 active | AID 1511, 2009;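 active means activation above the mean of controls blocked by dofetilide plus 5 SD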;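 further: thallium influx through hERG after potassium depolarization seen as dye fluorescence rise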
Target sequence (Q12809 whole entry, looked up): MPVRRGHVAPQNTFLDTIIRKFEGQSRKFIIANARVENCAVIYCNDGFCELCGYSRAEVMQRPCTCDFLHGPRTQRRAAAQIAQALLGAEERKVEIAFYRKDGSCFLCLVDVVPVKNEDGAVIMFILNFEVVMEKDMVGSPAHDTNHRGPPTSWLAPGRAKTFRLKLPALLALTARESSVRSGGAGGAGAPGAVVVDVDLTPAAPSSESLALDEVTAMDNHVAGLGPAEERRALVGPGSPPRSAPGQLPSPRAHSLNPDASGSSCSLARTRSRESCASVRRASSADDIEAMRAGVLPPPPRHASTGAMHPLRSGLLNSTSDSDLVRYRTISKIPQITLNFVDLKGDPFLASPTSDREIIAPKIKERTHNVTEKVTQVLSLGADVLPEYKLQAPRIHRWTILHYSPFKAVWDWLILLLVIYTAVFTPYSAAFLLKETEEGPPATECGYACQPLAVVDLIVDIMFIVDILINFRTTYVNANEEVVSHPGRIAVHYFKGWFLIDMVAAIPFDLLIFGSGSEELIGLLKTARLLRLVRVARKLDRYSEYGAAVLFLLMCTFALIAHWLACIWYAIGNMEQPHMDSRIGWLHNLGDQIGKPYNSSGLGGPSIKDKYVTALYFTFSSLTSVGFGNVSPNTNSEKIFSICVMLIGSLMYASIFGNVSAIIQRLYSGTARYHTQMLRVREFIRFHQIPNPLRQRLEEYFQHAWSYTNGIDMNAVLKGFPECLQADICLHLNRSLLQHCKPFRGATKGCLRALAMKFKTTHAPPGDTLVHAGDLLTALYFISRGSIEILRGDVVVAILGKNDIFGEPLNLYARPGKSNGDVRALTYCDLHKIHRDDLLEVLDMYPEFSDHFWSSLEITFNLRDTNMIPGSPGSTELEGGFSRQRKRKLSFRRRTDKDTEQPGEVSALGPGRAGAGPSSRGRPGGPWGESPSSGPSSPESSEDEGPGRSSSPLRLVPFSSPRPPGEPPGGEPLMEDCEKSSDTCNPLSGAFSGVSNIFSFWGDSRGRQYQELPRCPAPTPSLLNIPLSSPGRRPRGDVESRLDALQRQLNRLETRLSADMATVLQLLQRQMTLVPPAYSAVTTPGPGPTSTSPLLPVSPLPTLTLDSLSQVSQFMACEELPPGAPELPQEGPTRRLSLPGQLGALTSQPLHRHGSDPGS
KCNK3 block: human KCNK3 channel inhibitors, primary screen, CHO cells, FluxOR thallium flux, B-score | Potassium channel subfamily K member 3 (Homo sapiens), O14649 | FluxOR fluorescence; stronger effect = lower value | B-score at 10 µM | 0.84% of 340,000 active | AID 602410, 2012;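 active means B-score under library mean minus 4 SD, starting fluorescence ratio at most library mean plus 5 SD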;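 further: more negative B-score means stronger inhibition of thallium flux through KCNK3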
KCNK9 inh: KCNK9 potassium channel inhibitors, primary screen, HEK293 cells, thallium flux; Potassium channel subfamily K member 9 (Homo sapiens), Q9NPC2; FluxOR thallium flux fluorescence; stronger effect = lower value; B-score at 10 µM; 1.2% of 310,000 active;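 active means ratio B-score over 3 SD below the library mean, with starting fluorescence within 5 SD of its mean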;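 further: negative B-score means less thallium flux so channel inhibition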
Active calls of the source: *. This is a sample that favours compounds with a hit; in the whole collection about 3.7% have one here.

What do the screens show for `COCCN(Cc1cc2cc(C)cc(C)c2nc1Cl)C(=O)Nc1ccccc1`?
KCNQ1 act: inactive; KCNQ1 block: inactive; Kir21 inh: 0.04; hERG protect: -5; KCNK3 block: inactive; KCNK9 inh: inactive

How did O=C(CN1C(=O)CSCC1=O)Nc1ccc2c(c1)OCO2 do in these assays?
KCNQ1 act: inactive; KCNQ1 block: inactive; Kir21 inh: -0.46; hERG protect: 4.7*; KCNK3 block: inactive; KCNK9 inh: inactive

What do the screens show for `CCCCn1c(C2CCCCC2)nc2cc3[nH]c(=O)c(C(C)C)nc3cc21`?
KCNQ1 act: inactive; KCNQ1 block: inactive; Kir21 inh: -0.72; hERG protect: -21; KCNK3 block: inactive; KCNK9 inh: inactive

How did COc1cc(NC(=O)Cc2cccs2)c(C(=O)O)cc1OC do in these assays?
KCNQ1 act: inactive; KCNQ1 block: inactive; Kir21 inh: -1.2; hERG protect: -12; KCNK3 block: inactive; KCNK9 inh: inactive

Results for O=C(CSc1nnc2ccc(-c3ccc(F)cc3)nn12)N1CCOCC1 ?
KCNQ1 act: inactive; KCNQ1 block: inactive; Kir21 inh: -0.1; hERG protect: -8; KCNK3 block: inactive; KCNK9 inh: inactive

How did CCc1ccccc1NC1=NCC(=O)N1Cc1ccc(OC)cc1 do in these assays?
KCNQ1 act: inactive; KCNQ1 block: inactive; Kir21 inh: -4.9*; hERG protect: 1; KCNK3 block: inactive; KCNK9 inh: inactive

How did O=C(CN1CCN(c2ccc(Cl)cc2)CC1)Nc1cccc(F)c1 do in these assays?
KCNQ1 act: inactive; KCNQ1 block: inactive; Kir21 inh: -0.39; hERG protect: -8; KCNK3 block: inactive; KCNK9 inh: inactive

What do the screens show for `CCCOc1ccc(/C=N/Nc2ccccc2[N+](=O)[O-])c(OCCC)c1`?
KCNQ1 act: inactive; KCNQ1 block: inactive; Kir21 inh: 1.6; hERG protect: -2; KCNK3 block: inactive; KCNK9 inh: inactive

What do the screens show for `O=C(c1cc(C2CC2)nn1-c1ccccc1)N1CCN(S(=O)(=O)c2ccccc2)CC1`?
KCNK3 block: inactive

Results for Cc1c(C(=O)Nc2ccc(S(=O)(=O)N(C)C3CCN(C)CC3)cc2)oc2c(Cl)cccc12 ?
KCNQ1 act: inactive; KCNQ1 block: inactive; Kir21 inh: -5*; hERG protect: -17; KCNK3 block: inactive; KCNK9 inh: inactive

How did Cc1nc2ccccc2c2oc(C(=O)Nc3ccc4c(c3)OCCO4)cc12 do in these assays?
KCNQ1 act: inactive; KCNQ1 block: inactive; Kir21 inh: 1.6; hERG protect: -10; KCNK3 block: inactive; KCNK9 inh: inactive

How did CCCc1ccc(/C=C2\C(=O)c3ccccc3C(O)=C2C(=O)OCC)cc1 do in these assays?
KCNQ1 act: 8*; KCNQ1 block: inactive; Kir21 inh: -1.8; hERG protect: -9; KCNK9 inh: inactive

How did O=C(NN1C(=O)/C(=C/c2ccc(O)cc2)SC1=S)c1cccc(O)c1 do in these assays?
KCNQ1 act: inactive; KCNQ1 block: 8*; Kir21 inh: -6.1; hERG protect: -12; KCNK3 block: inactive; KCNK9 inh: -9.1*

Results for CCSc1nc(C2CC2)cc(-c2cccs2)c1C#N ?
KCNQ1 act: inactive; KCNQ1 block: inactive; Kir21 inh: -0.29; hERG protect: -7; KCNK3 block: inactive; KCNK9 inh: -6.8*

How did Cc1c(C(=O)NC2CCN(Cc3ccccc3)C2)oc2c(Cl)cccc12 (centres undefined) do in these assays?
KCNQ1 act: inactive; KCNQ1 block: inactive; Kir21 inh: -9.9*; hERG protect: -14; KCNK3 block: inactive; KCNK9 inh: inactive

Results for Cc1ccc(-n2c(-c3cc(-c4ccco4)[nH]n3)n[nH]c2=S)c(Br)c1 ?
KCNQ1 act: inactive; KCNQ1 block: 6*; Kir21 inh: -0.25; hERG protect: -15; KCNK3 block: inactive; KCNK9 inh: inactive

How did CC(C)c1ccccc1NC(=O)COC(=O)Cc1c[nH]c2ccccc12 do in these assays?
KCNQ1 act: inactive; KCNQ1 block: inactive; Kir21 inh: -5.4*; hERG protect: -9; KCNK3 block: inactive; KCNK9 inh: inactive

Results for COc1ccc(NC2CCCN(C(=O)CSc3ccccc3)C2)cc1 (centres undefined) ?
KCNQ1 act: inactive; KCNQ1 block: inactive; Kir21 inh: -3.2; hERG protect: -7; KCNK3 block: inactive; KCNK9 inh: inactive

Results for S=c1[nH]cnc2sc(-c3ccccc3)cc12 ?
KCNQ1 act: 132*; KCNQ1 block: inactive; Kir21 inh: 1.4; hERG protect: 19*; KCNK3 block: inactive; KCNK9 inh: inactive

Results for Cc1cc(S(=O)(=O)NCC(C)C)ccc1OCC(=O)NCc1ccco1 ?
KCNQ1 act: inactive; KCNQ1 block: inactive; Kir21 inh: -0.07; hERG protect: -3; KCNK3 block: inactive; KCNK9 inh: inactive

What do the screens show for `O=[N+]([O-])c1c(Nc2ccccn2)cc(Cl)c2nonc12`?
KCNQ1 act: inactive; KCNQ1 block: 11*; Kir21 inh: 0.32; hERG protect: -12; KCNK3 block: inactive; KCNK9 inh: -6.9*

Results for CC1CCN(CCCCOc2ccc(C(=O)c3ccccc3)cc2)CC1 ?
KCNQ1 act: inactive; KCNQ1 block: inactive; Kir21 inh: -5.5*; hERG protect: -5; KCNK3 block: inactive; KCNK9 inh: inactive

How did Clc1cc(Cl)c(OCc2nc(-c3ccccn3)no2)cc1Cl do in these assays?
KCNQ1 act: inactive; KCNQ1 block: inactive; Kir21 inh: -0.05; hERG protect: -7; KCNK3 block: inactive; KCNK9 inh: inactive

What do the screens show for `CCOc1cnn(-c2cc(Oc3ccc(C)cc3)ncn2)c(=O)c1Cl`?
KCNQ1 act: inactive; KCNQ1 block: inactive; Kir21 inh: 0.22; hERG protect: -8; KCNK3 block: inactive; KCNK9 inh: inactive

Results for CCC1CCCCN1C(=O)CSc1nnc(-c2c[nH]c3ccccc23)o1 (centres undefined) ?
KCNQ1 act: inactive; KCNQ1 block: inactive; Kir21 inh: -2.2; hERG protect: -1; KCNK3 block: inactive; KCNK9 inh: inactive

Results for Cc1cccc(OCC(O)Cn2c(=N)n(Cc3ccccc3)c3ccccc32)c1 (centres undefined) ?
KCNQ1 act: inactive; KCNQ1 block: inactive; Kir21 inh: -10*; hERG protect: -28; KCNK3 block: inactive; KCNK9 inh: inactive
